Series [1] can be described thus: Toxicity in human Erythrocyte assessed as concentration required to achieve 3% hemolysis. Format: cell-based.
Series [2] can be described thus: Toxicity in human Erythrocyte assessed as hemolysis at 100 ug/ml in presence of 10% serum. Format: cell-based. Put shortly:
(§1)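 Erythrocytes from EDTA-anticoagulated human donor blood were washed in PBS or PiBS containing 4 mM EDTA, then resuspended without EDTA at 2% (vol/vol). Cells were incubated with peptide (0.3–100 μg/ml final) for 1 h at 37°C, with or without 10% autologous serum. Supernatant A405 was expressed relative to 1% Nonidet P-40 lysis.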

The test system of series [3] is Hs68. Description: Cytotoxicity against human HS68 cells at <=100 ug/ml by MTT assay in presence of 0.4% FBS. Format: cell-based. Put shortly:
(§2)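 HS68 fibroblasts were grown in DMEM with 10% FBS and penicillin/streptomycin at 37°C and 5% CO2. Cells were seeded at 5 × 10^3 per well for 18 h. Medium was then switched to antibiotic-free DMEM with 0.4% or 10% FBS, as each line states, and peptide was added at 0–100 μg/ml for 1 h at 37°C. Wells were refed with growth medium and read by MTT in triplicate against no-peptide wells.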

Series [4] deals with Hs68. Description: Cytotoxicity against human HS68 cells at <=100 ug/ml by MTT assay in presence of 10% FBS. Format: cell-based. Put shortly: as §2
On the technique in general: Tetrazolium assays rely on reduction of a dye to a coloured formazan, in cell work by metabolically active cells.

Series [5] deals with Staphylococcus aureus. Description: Microbicidal activity against Staphylococcus aureus 502a in presence of 0.8 mM Magnesium ions. In kind it is functional, organism-based.
Series [6] relates to Staphylococcus aureus. Briefly: Microbicidal activity against Staphylococcus aureus 502a. Format: functional. The method in brief:
(§3)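 Log-phase organisms (1–2 × 10^6 CFU/ml) were exposed to serially diluted peptide (0.05–10.0 μg/ml final) in 10 mM PIPES, pH 7.4, with 5 mM glucose for 2 h at 37°C. Aliquots were serially diluted 1:10 to 1:10^6 in Trypticase soy or Sabouraud broth and grown 24–48 h at 37°C. MMC was the lowest concentration giving 99.9% viability loss in at least two experiments.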

Series [7] is described as follows: Inhibition of beta-galactosidase in cell-free system assessed as inhibition of o-nitrophenyl-beta-d-galactopyranoside hydrolysis.
In series [8] the test system is Escherichia coli. Briefly: Microbicidal activity against Escherichia coli ML35 at 16 ug/ml in presence of 10% heat-inactivated human serum. Format: functional, organism-based. Put shortly: (§4)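 Human serum was heat-inactivated at 55°C for 30 min and clarified by centrifugation. E. coli was then exposed to a dose series of peptide in 10 mM PIPES, pH 7.4, with 10% of this serum. Killing was counted as colonies and expressed relative to incubations without serum.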

In series [9] the test system is Staphylococcus aureus. Description: Microbicidal activity against Staphylococcus aureus 502a using 10 mM PIPES buffer in presence of 154 mM NaCl. Format: functional, organism-based. Put shortly:
(§5)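 Log-phase S. aureus was exposed to increasing peptide concentrations for 2 h at 37°C. Buffer was 10 mM PIPES, Tris-HCl or sodium phosphate, pH 7.4, with or without 154 mM NaCl. Killing was read by colony counting.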

Series [10] relates to Candida albicans. Briefly: Microbicidal activity against Candida albicans 16820 using PIPES buffer in presence of NaCl. Format: functional, organism-based. The method in brief: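 Log-phase C. albicans was incubated with peptide in 10 mM PIPES, pH 7.4, supplemented with NaCl, for 2 h at 37°C. Survivors were plated on Sabouraud dextrose agar and counted after 18–24 h at 37°C.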

Series [11] relates to Staphylococcus aureus. Description: Microbicidal activity against Staphylococcus aureus 502a at 5 ug/ml in presence of <= 80 mM NaCl. Format: functional, organism-based. Put shortly: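 S. aureus in log phase was incubated with 5 μg/ml peptide in 10 mM PIPES, pH 7.4, containing increasing NaCl for 2 h at 37°C. Killing was determined by colony counting and expressed as a percentage of killing in buffer alone.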

Series [12] deals with Candida albicans. Briefly: Microbicidal activity against Candida albicans 16820. In kind it is functional. Put shortly: as §3
The subject of series [13] is Hs68. Description: Cytotoxicity against human HS68 cells at 50 ug/ml by MTT assay in presence of 10% FBS. Format: cell-based. Put shortly:
as §2

Series [14] has as its system Escherichia coli. Briefly: Microbicidal activity against Escherichia coli ML35 in presence of 1.2 mM Calcium ions. Format: functional, organism-based. Put shortly:
(§6)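 Log-phase E. coli ML35 or C. albicans was incubated with increasing peptide concentrations in 10 mM PIPES, pH 7.4. The buffer contained 1.2 mM CaCl2 and 0.8 mM MgCl2, or no added divalent salts. Incubation was 2 h at 37°C, and survivors were counted as colonies.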

The test system of series [15] is Candida albicans. Description: Microbicidal activity against Candida albicans 16820 assessed as log reduction in microbial count at 10 ug/ml using PIPES buffer.
Series [16] relates to Staphylococcus aureus. Briefly: Microbicidal activity against Staphylococcus aureus 502a using 10 mM sodium phosphate buffer in presence of 154 mM NaCl. Format: functional, organism-based. The method in brief: as §5
Series [17] has as its system Candida albicans. Briefly: Microbicidal activity against Candida albicans 16820 in presence of 0.8 mM Magnesium ions. Format: functional, organism-based. The method in brief: as §6
For series [18], the system named is Escherichia coli. Briefly: Microbicidal activity against Escherichia coli ML35 in presence of 0.8 mM Magnesium ions. In kind it is functional, organism-based. The method in brief:
as §6

The nature of series [19]: Selectivity index, ratio of MMC for Staphylococcus aureus 502a to hemolytic activity for human erythrocytes.
The subject of series [20] is Staphylococcus aureus. Description: Microbicidal activity against Staphylococcus aureus 502a using 10 mM Tris-HCl buffer in presence of 154 mM NaCl. In kind it is functional, organism-based. Put shortly: as §5
The test system of series [21] is Staphylococcus aureus. Description: Microbicidal activity against Staphylococcus aureus 502a in presence of 1.2 mM Calcium ions. In kind it is functional, organism-based.
Series [22] relates to Escherichia coli. Description: Microbicidal activity against Escherichia coli ML35 assessed as induction of cytoplasmic membrane permeabilization at 1 ug/ml. Format: functional, organism-based. The method in brief:
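Log-phase E. coli ML35 (1–2 × 10^6 CFU/ml) was incubated with peptide (0–8 μg/ml final) in 10 mM PIPES, pH 7.4, containing 3 mM ONPG. ONPG hydrolysis was followed at 405 nm for 60 min. The rate was taken as the highest kinetic slope and corrected for peptide inhibition of β-galactosidase measured cell-free.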

In series [23] the test system is Escherichia coli. Briefly: Microbicidal activity against Escherichia coli ML35. In kind it is functional. The method in brief:
as §3

Series [24] relates to Escherichia coli. Description: Microbicidal activity against Escherichia coli ML35 at <=8 ug/ml in presence of 10% heat-inactivated human serum. Format: functional, organism-based. Put shortly:
as §4

The test system of series [25] is Hs68. Description: Cytotoxicity against human HS68 cells at 100 ug/ml in presence of 10% FBS by MTT assay. Format: cell-based. The method in brief: as §2
Series [26] in a line: Toxicity in human Erythrocyte assessed as hemolysis at 100 ug/ml. Format: cell-based. Put shortly:
as §1

The target in series [27] is Beta-galactosidase (Escherichia coli) (UniProt Q8VNN2). Description: Inhibition of Escherichia coli ML35 Beta-galactosidase assessed as inhibition of o-nitrophenyl-beta-d-galactopyranoside hydrolysis at 4 ug/ml.
Beta-galactosidase (Escherichia coli), sequence (Q8VNN2 whole entry, looked up): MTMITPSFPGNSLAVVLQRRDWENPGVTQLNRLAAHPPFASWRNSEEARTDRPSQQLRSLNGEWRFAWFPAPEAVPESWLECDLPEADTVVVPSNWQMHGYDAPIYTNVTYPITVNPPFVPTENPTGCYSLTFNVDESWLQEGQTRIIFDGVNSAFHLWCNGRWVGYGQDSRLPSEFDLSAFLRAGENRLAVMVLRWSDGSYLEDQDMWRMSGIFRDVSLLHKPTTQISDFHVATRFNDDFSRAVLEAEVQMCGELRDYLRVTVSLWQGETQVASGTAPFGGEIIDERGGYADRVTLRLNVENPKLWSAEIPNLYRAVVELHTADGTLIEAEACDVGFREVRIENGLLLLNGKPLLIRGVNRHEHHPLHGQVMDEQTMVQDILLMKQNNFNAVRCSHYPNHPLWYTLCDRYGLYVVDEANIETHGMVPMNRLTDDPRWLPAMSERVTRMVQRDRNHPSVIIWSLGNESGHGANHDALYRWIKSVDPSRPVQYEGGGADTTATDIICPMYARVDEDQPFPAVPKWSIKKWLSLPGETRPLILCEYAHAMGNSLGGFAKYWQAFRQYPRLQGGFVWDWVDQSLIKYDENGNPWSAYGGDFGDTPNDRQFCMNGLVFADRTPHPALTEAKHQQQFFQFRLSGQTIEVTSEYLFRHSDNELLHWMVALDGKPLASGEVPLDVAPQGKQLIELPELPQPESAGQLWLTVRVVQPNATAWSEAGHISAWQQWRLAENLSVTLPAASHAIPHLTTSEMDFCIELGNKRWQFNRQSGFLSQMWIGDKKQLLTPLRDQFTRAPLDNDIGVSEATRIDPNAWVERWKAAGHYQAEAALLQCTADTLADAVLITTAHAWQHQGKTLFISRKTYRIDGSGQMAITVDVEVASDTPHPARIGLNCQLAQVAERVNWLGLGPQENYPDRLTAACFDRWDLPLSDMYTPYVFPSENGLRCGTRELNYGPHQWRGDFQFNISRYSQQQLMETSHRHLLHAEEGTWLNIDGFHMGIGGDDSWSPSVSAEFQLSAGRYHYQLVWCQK

The source made the active and inactive calls. The rule behind the calls is not given here. Bounds are passed on as bounds.

What is called inhibition is the percentage by which the read-out fell short of the control.

As to `CC[C@H](C)[C@@H]1NC(=O)[C@@H]2CSSC[C@H](NC(=O)[C@H](CCCNC(=N)N)NC(=O)[C@@H]3CSSC[C@H](NC1=O)C(=O)N[C@@H]([C@@H](C)O)C(=O)N[C@@H](CCCNC(=N)N)C(=O)NCC(=O)N[C@@H](Cc1ccccc1)C(=O)N3)C(=O)N[C@@H](CC(C)C)C(=O)N[C@H]1CSSC[C@H](NC(=O)[C@H](C(C)C)NC(=O)CNC(=O)[C@H](CCCNC(=N)N)NC(=O)[C@H](CCCNC(=N)N)NC1=O)C(=O)N[C@@H](CCCNC(=N)N)C(=O)N2`, the Activity in series [1] was 5.5 µg/mL; in [2], “Non-toxic”; in the series on Hs68 [3], “Non-toxic”; with Hs68 [4] it was “Non-toxic”.
For `CC(C)C[C@H](NC(=O)[C@H](CCCNC(=N)N)NC(=O)CNC(=O)CNC(=O)[C@@H](N)CCCNC(=N)N)C(=O)N[C@H]1CSSC[C@@H](C(=O)N[C@H](C(=O)NCC(=O)N[C@@H](CCCNC(=N)N)C(N)=O)C(C)C)NC(=O)[C@H](C(C)C)NC(=O)[C@@H]2CSSC[C@H](NC(=O)[C@H](Cc3ccc(O)cc3)NC1=O)C(=O)N[C@@H](CCCNC(=N)N)C(=O)N[C@@H](CCCNC(=N)N)C(=O)N[C@@H](CCCNC(=N)N)C(=O)N[C@@H](Cc1ccccc1)C(=O)N2`, the Activity in [1] is 0.8 µg/mL; in series [2] it was “Toxic”; in the series on Hs68 [3] it was “Toxic”; in the series on Hs68 [13] it was “Toxic”; with Hs68 [25], “Toxic”; in series [26], “Toxic”. Moreover, the outcome in the series on Staphylococcus aureus [5], with Escherichia coli [8], with Staphylococcus aureus [9], in the series with Candida albicans [10], in the series with Staphylococcus aureus [11] and in the series on Escherichia coli [14] was Active. For the same molecule, the outcome with Staphylococcus aureus [16], in the series on Escherichia coli [18], in the series on Staphylococcus aureus [20], in the series on Staphylococcus aureus [21] and in the series with Escherichia coli [22] was Active. Also, the results for the MMC in the series on Staphylococcus aureus [6], in the series with Candida albicans [12] and in the series on Escherichia coli [23] were 0.4 µg/mL, 0.8 µg/mL and 1 µg/mL, respectively. The inhibition entry is “Dose-dependent effect” in series [7] and 36% in series [27]. Also, in the series with Candida albicans [15], the FC is given as more than 3. The result with Candida albicans [17] and in the series on Escherichia coli [24] was inactive. Also, the “Selectivity Index” value in [19] is given as 2.
